Screening data deposited in PubChem BioAssay by several laboratories.
SIAE primary: blocks human sialic acid acetylesterase. SIAE FP-Rh probe binding, fluorescence polarization. Q9HAT2. actives 0.69% (n = 370,000). inhibition, % at 9.66 µM;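 active means inhibition above a cutoff: mean of compounds within the control limits plus 3 SD of those, cut at about 17% in these data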;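 further: 0% = plate median of compound wells and 100% = probe without SIAE protein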
TCR CD3 inh: inhibitors of human TCR-CD3 interaction; inhibition, % at 9.4 µM; AID 651800; actives 0.37% (n = 360,000); TAMRA-labeled TCR probe fluorescence, biochemical; in the data active means inhibition above about 19%;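 further: recombinant mutant TCR 2C K166C tagged with TAMRA read by polarization; 0% = receptor in buffer alone and 100% = receptor with positive control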
GSTO1 counter: counter-screen for RBBP9 inhibitors: inhibitors of human GSTO1 | P78417 | recombinant GSTO1, activity-based probe fluorescence polarization | inhibition, % at 5.96 µM | actives 1.1% (n = 300,000) | AID 1974;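 active means inhibition above the campaign mean inhibition plus 3 SD, cut at about 35% in these data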;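 further: 0% = GSTO1-1 with DMSO and 100% = wells lacking GSTO1-1 enzyme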
Target sequence (P78417 whole entry, looked up): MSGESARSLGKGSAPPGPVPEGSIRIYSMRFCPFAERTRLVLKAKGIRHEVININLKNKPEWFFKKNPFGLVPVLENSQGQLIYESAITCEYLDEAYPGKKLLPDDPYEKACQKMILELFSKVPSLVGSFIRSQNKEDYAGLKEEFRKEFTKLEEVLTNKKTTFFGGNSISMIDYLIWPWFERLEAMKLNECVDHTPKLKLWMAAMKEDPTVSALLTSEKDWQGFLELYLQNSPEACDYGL
TDP2 absorb: blocks human TDP2 phosphodiesterase activity; recombinant TDP2, T5PNP hydrolysis, p-nitrophenol absorbance 415 nm; inhibition, % at 12.8 µM; actives 0.34% (n = 370,000); AID 720702;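 active means inhibition above the mean of all tested compounds plus 3 SD, set per campaign, cut at about 25% in these data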;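 further: 0% = DMSO with enzyme and 100% = buffer with substrate but no TDP2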
Target sequence (O95551 whole entry, looked up): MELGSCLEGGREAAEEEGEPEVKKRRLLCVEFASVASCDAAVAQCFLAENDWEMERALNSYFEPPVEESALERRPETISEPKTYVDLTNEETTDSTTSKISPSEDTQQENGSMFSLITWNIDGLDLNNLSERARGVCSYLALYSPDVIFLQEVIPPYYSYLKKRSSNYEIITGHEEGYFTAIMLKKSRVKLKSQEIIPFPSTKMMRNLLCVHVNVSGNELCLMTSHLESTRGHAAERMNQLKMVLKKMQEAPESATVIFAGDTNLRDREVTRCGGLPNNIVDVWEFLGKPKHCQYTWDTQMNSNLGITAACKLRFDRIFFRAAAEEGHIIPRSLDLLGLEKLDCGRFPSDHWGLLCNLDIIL
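Test system: Human TDP2 enzyme | Reagent: 5 mM T5PNP | Compound dosing: 12.8 µM single point, 1% DMSO | Incubation: Enzyme reaction with compound for 2 h at 37 °C | Technique: p-Nitrophenol epi absorbance | Read-out: % inhibition relative to enzyme-containing and enzyme-free wells | Benchmarks: High control without enzyme, low control DMSO plus TDP2 | Replicates: Singlicate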
PAD4 FP inh: blocks human protein arginine deiminase 4; Q9UM07; recombinant PAD4, RCA probe fluorescence polarization; inhibition, % at 6.36 µM; actives 0.41% (n = 330,000);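 active means percent inhibition above a cutoff equal to the mean of all tested compounds plus 3 SD, cut at about 15% in these data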;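 further: 0% = PAD4 with RCA probe and DMSO and 100% = probe without PAD4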
Apaf1 inhib: inhibitors of human Apaf-1 apoptosome; O14727; reconstituted apoptosome caspase-3 activity, DEVD-Rh110 fluorescence; inhibition, % at 20 µM; actives 0.71% (n = 330,000); active means inhibition of at least 40% at 20 µM;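 further: plate controls were DMSO wells for no effect and DEVD-CHO caspase inhibitor wells for full effect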
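System – cell-free apoptosome with Apaf-1, procaspase-3 and caspase-9 · Buffer or medium – pH 7.5 Hepes buffer with CHAPS, BSA, DTT · Also added – cytochrome c with DEVD-Rh110 · Times – 30 min compound preincubation, 50 min activation, room temperature · Technique – Rh110 fluorescence intensity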
Active calls of the source: *; · = no result shown. A selection: hits, their analogues and other compounds. The true share with any hit is near 2.4%.

SMILES | SIAE primary | TCR CD3 inh | GSTO1 counter | TDP2 absorb | PAD4 FP inh | Apaf1 inhib
O=C(NC1CCS(=O)(=O)C1)Oc1ccccc1 (stereo not drawn) | 3.1 | 6.2 | -3.2 | 6.3 | -0.7 | 51.1*
Cc1ccc(C(C(=O)NC2CCCCC2)N(CC2CCCO2)C(=O)CNC(=O)c2cccs2)cc1 (stereo not drawn) | 1.5 | -2.5 | -6.1 | 4.8 | 0.1 | -4.6
O=[N+]([O-])c1ccccc1/C=C/C=N/Nc1ccc(S(=O)(=O)Nc2ccc(Cl)cc2)cc1[N+](=O)[O-] | 42.8* | -1.1 | 1.4 | -10.1 | -2.1 | -1.6
CCOC(=O)Nc1ccccc1C(=O)Nc1cc(C)cc(C)c1 | -11.9 | -11.9 | -12.9 | -16.6 | -1.2 | 8.6
COc1cccc(C(=O)Nc2ccc3nc(N4CCN(c5ncccn5)CC4)cc(C)c3c2)c1OC | · | · | 37.3* | · | -1.9 | 30.6
C#CCOCCOCCOCCNc1nc(N2CCN(C(=O)CCCCCCCCCCNC(=O)[C@H]([C@@H](C)CC)n3cc(CCCCN=C(N)N)nn3)CC2)nc(N2CCN(C(=O)CCCCCCCCCCNC(=O)[C@H](CCCN=C(N)N)n3cc(C[C@@H](C)CC)nn3)CC2)n1 | · | · | 10.0 | · | -28.1 | 45.6*
C[C@@H](C(=O)O)[C@H]1C[C@]1(C)[C@H](NC(=O)OCc1ccccc1)c1ccccc1 | -4.0 | -13.5 | 6.5 | -22.0 | -4.2 | -4.3
COc1ccc(S(=O)(=O)Nc2cccc3c2O[C@H](CN(C)Cc2ccccc2)[C@@H](C)CN([C@H](C)CO)C3=O)cc1 | 4.6 | 2.1 | · | -4.7 | 0.0 | 53.0*
O=C(Nc1cccc(NC(=O)c2ccccc2Cl)c1)c1ccco1 | -5.8 | 0.1 | 0.1 | -11.3 | -0.5 | 0.4
O=C(O)c1cc(-c2ccc(/C=N/NC(=S)Nc3ccccc3)o2)ccc1Cl | 5.7 | 14.8 | 48.2* | -1.9 | -2.3 | 8.9
COc1ccc(OC)c(C2CC(=O)N3CN(c4ccc(C)c(Cl)c4)CSC3=C2C#N)c1 (stereo not drawn) | 4.2 | -5.0 | -3.4 | -4.0 | -2.8 | 14.7
CC(=O)N1CCN(C(=S)c2cccc([N+](=O)[O-])c2)CC1 | -1.0 | 10.7 | -0.6 | -3.0 | 0.4 | -7.6
COC(=O)[C@H](Cc1c[nH]c2ccccc12)NC(=O)CCCc1c[nH]c2ccccc12 | 0.7 | 5.0 | 5.1 | 6.6 | -2.4 | -4.0
O=[N+]([O-])c1ccc(F)c(CN2CCN(c3ncc(Cc4ccccc4)cn3)CC2)c1 | 3.4 | -0.5 | · | 1.8 | · | ·
CC1CC(C)CN(S(=O)(=O)c2ccc(NN)nc2)C1 (stereo not drawn) | -3.7 | -6.1 | -0.2 | -6.0 | -2.4 | -18.2
COc1ccc(NC(=O)N(C)C[C@H]2Oc3ccc(NC(=O)Nc4c(C)noc4C)cc3C(=O)N([C@H](C)CO)C[C@H]2C)cc1 | 17.1* | 3.9 | · | 4.2 | -3.7 | 9.8
COC(=O)c1ccc(NC(=O)c2ccc(NC(=O)c3ccco3)cc2)cc1 | -47.0 | 0.9 | -6.0 | 3.8 | -10.5 | 43.8*
CC(C)N(CC(=O)Nc1ccc(Cl)cc1C(F)(F)F)C(=O)CCl | 2.5 | -4.0 | 66.2* | 7.6 | -0.1 | -11.7
Cc1ccc(C(=O)CSc2nnc(CNc3nc(-c4ccccc4)cs3)n2C)cc1 | -3.3 | -2.6 | 36.9* | -10.2 | 2.4 | 25.2
O=C(O)c1ccccc1NSc1ccccc1[N+](=O)[O-] | 3.0 | 2.4 | 1.9 | 0.6 | 3.7 | -4.0
Cc1cn([C@@H](CCCCNC(=O)OC(C)(C)C)C(=O)NCCCCCCCCCCC(=O)N2CCN(C(=O)OC(C)(C)C)CC2)nn1 | · | · | -1.1 | · | -3.4 | 16.6
COc1ccc2c(c1)OC(O)(C(F)(F)F)CC2=O (stereo not drawn) | 3.8 | -2.9 | 36.1* | 2.0 | -3.0 | -12.0
CC(=O)Nc1ccc(S(=O)(=O)Nc2ccc3c(c2)CCC3)cc1 | 6.5 | 2.0 | 34.9* | 13.1 | 2.7 | 11.4
O=C(CNS(=O)(=O)c1ccccc1F)OCC(=O)c1c[nH]c2ccccc12 | -3.2 | -1.0 | · | -9.7 | 2.1 | -14.4
O=C1C(=O)c2ccccc2C(O)=C1c1ccccc1F | 4.1 | -10.5 | -5.1 | 0.9 | -5.0 | 4.0
SMILES | SIAE primary | TCR CD3 inh | GSTO1 counter | TDP2 absorb | PAD4 FP inh | Apaf1 inhib
CCC(C)N(CC(=O)Nc1cccc(C)c1C)C(=O)CCl (stereo not drawn) | · | · | 51.9* | · | 0.7 | -15.3
O=C(/C=C/c1ccc([N+](=O)[O-])cc1)/C=C/c1ccco1 | 10.2 | 1.4 | 31.4 | 13.2 | 4.2 | 42.6*
COc1ccc(OC)c(NC(=S)NCC(c2cccnc2)N2CCOCC2)c1 (stereo not drawn) | -24.6 | -1.4 | 3.0 | -1.1 | -4.4 | -11.8
CCc1ccccc1N1CSC2=C(C#N)C(c3cc(OC)c(OC)cc3OC)CC(=O)N2C1 (stereo not drawn) | 9.7 | -5.0 | 33.3 | 15.3 | -19.0 | 43.4*
C/C(N)=N\S(=O)(=O)c1ccc(Cl)cc1 | 3.2 | -1.9 | 35.6* | -0.7 | -2.2 | -20.3
CN1CCN(NC(=O)c2cn(-c3ccccc3)nc2-c2cccs2)CC1 | 5.0 | 1.7 | -4.6 | 0.5 | -3.0 | 4.3
Cc1cc(=O)[nH]c(/N=C(\N)Nc2ccc3c(c2)OCCO3)n1 | -0.5 | 9.5 | -0.3 | -8.7 | -5.7 | -8.5
c1ccc(-c2c(-c3ccccc3)n(Cc3ccco3)c3ncnc(NCCCn4ccnc4)c23)cc1 | 5.2 | 2.2 | 10.6 | -7.8 | -4.1 | 41.6*
C#CCOCCOCCOCCNc1nc(N2CCN(C(=O)[C@H](Cc3ccc(O)cc3)n3cc([C@@H](N)C(C)CC)nn3)CC2)nc(N2CCN(C(=O)[C@H](Cc3cc4ccccc4[nH]3)n3cc([C@@H](N)Cc4ccc(O)cc4)nn3)CC2)n1 (stereo partly drawn) | · | · | 8.7 | · | 1.4 | 55.6*
O=C(NC1CCN(C(=S)Nc2ccc(F)cc2)CC1)C1CCCCC1 | 0.6 | 0.5 | 1.9 | 6.7 | 1.1 | 4.6
CCc1ccc(/C=C2\SC(=S)N(CCCC(=O)NCCCN3CCOCC3)C2=O)cc1 | 2.5 | -12.5 | · | 4.1 | · | ·
CC1=CC2=C(OC1N(C)C)c1cccc3cccc(c13)C2=O (stereo not drawn) | · | · | 9.1 | · | 17.9* | 0.8
O=c1[nH][nH]c(-c2ccccc2O)c1C(C[N+](=O)[O-])c1cccc(Cl)c1 (stereo not drawn) | -2.7 | -1.7 | 36.1* | -4.0 | -11.7 | 6.6
Cc1ccc(C2C(C#N)=C(N)Oc3n[nH]c(-c4cccnc4)c32)o1 (stereo not drawn) | 3.2 | 0.2 | 14.6 | 13.9 | -8.6 | 14.7
O=C(O)c1cccc(C(=O)O)n1 | · | · | · | · | · | -1.7
Cc1cccc(NCCC(=O)c2ccc(Br)cc2)c1 | 1.8 | 3.3 | -3.7 | -3.7 | -5.0 | 13.7
